Assay results: ChEMBL document CHEMBL1153425, “Inhibitory effects of sesquiterpene lactones isolated from Eupatorium chinense L. on IgE-mediated degranulation in rat basophilic leukemia RBL-2H3 cells and passive cutaneous anaphylaxis reaction in mice” (Bioorg Med Chem, 2009)
Calls of active or inactive are those of the source. No cut-off for these calls is given here.

How the values were obtained:
[1] = test system: Radical scavenging activity; assay: Antioxidant activity assessed as DPPH-radical scavenging activity at 10 uM; format: functional
RBL-2H3 [2] = assay: Inhibition of DNP/BSA-stimulated ERK1/2 phosphorylation in IgE-sensitized rat RBL2H3 cells after 10 mins by Western blot; format: functional, cell-based
Method in brief: (§1)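 Compound-treated, IgE-sensitized RBL-2H3 cells are stimulated with DNP-BSA for 10 min and lysed in RIPA buffer with protease and phosphatase inhibitors. Lysate (20 µg protein) is run on SDS-PAGE and blotted to PVDF. Membranes are blocked with 5% milk/TPBS and probed with primary antibodies, then […] secondaries. Detection is by ECL chemiluminescence.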

RBL-2H3 [3] = assay: Inhibition of DNP/BSA-stimulated ratio of phospho-Akt to total-Akt level in IgE-sensitized rat RBL2H3 cells after 10 mins by Western blot; format: functional, cell-based; method in brief: as §1
RBL-2H3 [4] = assay: Inhibition of DNP/BSA-stimulated intracellular ROS release in IgE-sensitized rat RBL2H3 cells at 10 uM after 30 mins using CM-H2DCF-DA probe by fluorimetry; format: functional, cell-based
Method in brief: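 IgE-sensitized RBL-2H3 cells (5×10^4/well) are loaded with 10 µM CM-H2DCF-DA for 30 min at 37 °C and washed with PBS. They are then exposed 30 min to 10 µM compound and stimulated with DNP-BSA (10 µg/ml). DCF fluorescence is read at ex 490/em 530 nm.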

RBL-2H3 [5] = assay: Inhibition of DNP/BSA-stimulated p38MAPK phosphorylation in IgE-sensitized rat RBL2H3 cells after 10 mins by Western blot; format: functional, cell-based; method in brief: as §1
RBL-2H3 [6] = assay: Inhibition of DNP/BSA-stimulated JNK1/2 phosphorylation in IgE-sensitized rat RBL2H3 cells after 10 mins by Western blot; format: functional, cell-based; method in brief: as §1
RBL-2H3 [7] = assay: Inhibition of DNP/BSA-stimulated intracellular calcium release in IgE-sensitized rat RBL2H3 cells at 10 uM after 30 mins by fluorimetry; format: functional, cell-based
Method in brief: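 IgE-sensitized (0.45 µg/ml anti-DNP IgE, 24 h) RBL-2H3 cells at 5×10^4/well are loaded with Fluo-3 AM for 1 h. They are then incubated 30 min in loading buffer containing 10 µM compound. Ca2+ change after DNP-BSA (10 µg/ml) is read by fluorescence plate reader, ex 490/em 530 nm. Values are mean ± SEM, n=32.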

RBL-2H3 [8] = assay: Inhibition of DNP/BSA-stimulated beta-hexosamonidase release in IgE-sensitized rat RBL2H3 cells at 5 to 10 uM after 30 mins by colorimetry; format: functional, cell-based
Method in brief: (§2)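 RBL-2H3 cells are plated at 5×10^5 cells/ml, cultured 1 h, then sensitized 24 h with mouse anti-DNP IgE (0.45 µg/ml). After washes, cells sit in Siraganian buffer (pH 7.2; 5.6 mM glucose, 1 mM CaCl2, 0.1% BSA) at 37 °C for 10 min. They are pretreated with 5 or 10 µM compound at 37 °C for 30 min, then challenged with DNP-BSA (10 µg/ml) for 10 min. The reaction is stopped on ice and supernatant taken. Read-outs: β-hexosaminidase by 1 mM p-nitrophenyl-N-acetyl-β-D-glucosaminide in citrate pH 4.5, 37 °C 1 h, A405; histamine by n-butanol/chloroform extraction and o-phthalaldehyde fluorescence (ex 360/em 450), expressed as % inhibition relative to positive and negative controls. Values are mean ± SEM, n=10.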

RBL-2H3 [9] = assay: Inhibition of A-23187-stimulated beta-hexosamonidase release in IgE-sensitized rat RBL2H3 cells at 5 to 10 uM after 30 mins; format: functional, cell-based
RBL-2H3 [10] = assay: Inhibition of DNP/BSA-stimulated histamine release in IgE-sensitized rat RBL2H3 cells at 5 to 10 uM after 30 mins by fluorimetry; format: functional, cell-based; method in brief: as §2

| SMILES | Activity [1] | Activity (RBL-2H3 [2]) | Activity (RBL-2H3 [3]) | Activity (RBL-2H3 [4]) | Activity (RBL-2H3 [5]) | Activity (RBL-2H3 [6]) | Activity (RBL-2H3 [7]) | Activity (RBL-2H3 [8]) | Activity (RBL-2H3 [9]) | Activity (RBL-2H3 [10]) |
| --- | --- | --- | --- | --- | --- | --- | --- | --- | --- | --- |
| C=C1C(=O)O[C@@H]2/C=C(/C)[C@@H](OC(C)=O)C[C@H]3O[C@]3(C)C[C@@H](OC(=O)/C(=C/C)CO)[C@@H]12 | inactive | inactive | Active | inactive | Active | inactive |  |  |  |  |
| C=C1C(=O)O[C@@H]2/C=C(\C)C[C@H](O)/C=C(\C)C[C@@H](OC(=O)/C(=C\C)CO)[C@@H]12 | inactive | inactive | Active | inactive | Active | inactive | Active | Active | Active | Active |
| C=C1C(=O)O[C@H]2/C=C(/C)[C@@H](OC(C)=O)C/C=C(\CO)C[C@@H](OC(=O)C(C)CC)[C@@H]12 (stereo not given in full) | inactive | inactive | Active | inactive | Active | inactive |  |  |  |  |
| C=C1C(=O)O[C@@H]2/C=C(\C)[C@@H](O)C/C=C(\C)C[C@@H](OC(=O)/C(=C\C)CO)[C@@H]12 | inactive | inactive | Active | inactive | Active | inactive |  |  |  |  |
| C=C1C(=O)O[C@H]2/C=C(/C)[C@@H](OC(C)=O)C/C=C(\C)C[C@@H](OC(=O)/C(=C/C)CO)[C@@H]12 | inactive | inactive | Active | inactive | Active | inactive |  |  |  |  |
| C=C1C(=O)O[C@H]2/C=C(/C)[C@H](OC(C)=O)C[C@@H]3O[C@]3(C)C[C@@H](OC(=O)/C(=C/C)CO)[C@@H]12 | inactive | inactive | Active | inactive | Active | inactive |  |  |  |  |
| C=C1C(=O)O[C@@H]2/C=C(\C)[C@@H](O)C/C=C(/C=O)C[C@@H](OC(=O)C(C)CC)[C@@H]12 (stereo not given in full) | inactive | inactive | Active | inactive | Active | inactive | Active | Active | Active | Active |
